RAM inhibit: inhibitors of the yeast RAM network. inhibition, % at 50 µM. S. cerevisiae dse1pr::URA3 reporter, 5-FOA growth OD615, 2 d; analog-sensitive cbk1-as2 kinase mutant strain. 190,000 compounds, 1.8% hits;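 active = inhibition above a set limit, 3 SD over mean compound inhibition, cut at about 8.4% in these data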;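 note: 0% = DMSO-only wells with no growth and 100% = 10 µM 1-NA-PP1 full growth; inhibition rescues growth on 5-FOA so higher OD means more RAM inhibition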
Yeast lifespan up: yeast lifespan extension. S. cerevisiae growth with nicotinamide, OD615; deaD strain in restrictive glucose medium. inhibition of the nicotinamide effect, % at 10 µM. 130,000 compounds, 0.68% hits;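 active = inhibition above a set limit, placed 3 SD over the median of all compounds, cut at about 26% in these data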;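 note: 0% = nicotinamide-treated wells and 100% = cells grown without nicotinamide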
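Assay system: DeaD-strain S. cerevisiae. Medium: CSMM-D glucose medium, restrictive. Reagent: nicotinamide, 1.5 mM, co-present with compound. Compound: 10 µM single point, 0.25% DMSO. Schedule: culture preincubation 4 h, compound exposure 48 h, both 30 °C. Detection: absorbance at 615 nm.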
WT yeast gro inh: growth inhibition of WT yeast, mitochondrial fusion screen; AID 1362; mitochondrial fusion phenotypic screen, WT strain; inhibition, % at 10 µM; 190,000 compounds, 2.1% hits; in the data active = inhibition above about 58%; tested in S. cerevisiae
Yeast growth inh: reduces growth of yeast BB579 in restrictive medium. 140,000 compounds, 0.51% hits. S. cerevisiae BB579 growth, OD615, 48 h. AID 804. inhibition, % at 10 µM;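 active = inhibition above a set limit, 3 SD over the mean compound inhibition, cut at about 44% in these data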
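test system = yeast BB579 (DeaD) | buffer or medium = restrictive CSMM-D medium | doses = single compound dose of 10 µM, 0.25% DMSO final | times = 4 h preincubation and 48 h exposure at 30 °C | technique = culture absorbance at 615 nm | benchmarks = amphotericin B 10 µg/mL, positive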
DAT uptake mod: changed human dopamine transporter uptake under cocaine IC80. Q01959. LLC-PK1 hDAT cells, [14C]-dopamine uptake with cocaine IC80; actives deviate in either direction. B-score at 10 µM. 110,000 compounds, 1.3% hits. AID 449768;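 active = Z score or B-score, a plate-position-corrected score, falls beyond the plate's 99.7% confidence bounds, in either direction; inactive = both scores lie inside the 99.7% bounds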;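 note: scored against the spread of the other compound wells on the same plate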
Target sequence (Q01959 whole entry, looked up): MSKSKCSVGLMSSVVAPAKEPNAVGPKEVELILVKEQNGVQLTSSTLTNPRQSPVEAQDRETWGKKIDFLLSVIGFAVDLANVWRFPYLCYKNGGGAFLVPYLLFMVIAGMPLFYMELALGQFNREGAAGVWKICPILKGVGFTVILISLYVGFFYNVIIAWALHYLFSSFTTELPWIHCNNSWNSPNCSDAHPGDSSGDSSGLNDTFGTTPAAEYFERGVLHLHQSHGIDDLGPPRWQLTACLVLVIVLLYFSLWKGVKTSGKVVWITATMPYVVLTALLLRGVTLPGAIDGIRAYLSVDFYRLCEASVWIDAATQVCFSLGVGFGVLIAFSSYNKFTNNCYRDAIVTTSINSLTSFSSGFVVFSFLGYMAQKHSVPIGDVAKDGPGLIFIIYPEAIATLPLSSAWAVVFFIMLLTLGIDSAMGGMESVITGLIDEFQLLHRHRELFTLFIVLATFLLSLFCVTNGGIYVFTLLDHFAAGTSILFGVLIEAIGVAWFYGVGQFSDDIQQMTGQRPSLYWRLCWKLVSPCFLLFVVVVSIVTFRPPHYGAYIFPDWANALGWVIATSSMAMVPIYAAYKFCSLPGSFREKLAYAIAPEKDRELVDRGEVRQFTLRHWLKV
Measles CPE: protection of cells from measles virus. protection (pct of control), % at 4 µM. 140,000 compounds, 1.5% hits. Measles virus-infected cells, CPE protection, absorbance; in the data active = protection mostly above about 24%, no sharp cut-off; inactive = mostly below about 26%
RAM 5-FOA: RAM network inhibition, efflux-deficient strain | 1,200 tested, under 10 active | shares compounds with RAM inhibit | S. cerevisiae efflux-deficient reporter strain, 5-FOA growth OD615, 2 days | max inhibition, %; call rule not given here;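 note: plate controls were vehicle for no effect and reference inhibitor for full effect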
Numbers without * were called inactive; . = no result shown. An excerpt weighted towards active compounds, which were near 6.1% of everything screened.

SMILES | RAM inhibit | Yeast lifespan up | WT yeast gro inh | Yeast growth inh | DAT uptake mod | Measles CPE | RAM 5-FOA
Cc1nc(N2CCN(C(=O)c3ccco3)CC2)c2c3c(sc2n1)CCCC3 | -1 | . | 37 | -6 | 1.2 | 16 | .
O=C(Cc1ccccc1)c1nc2ccccc2s1 | 1 | -4 | 2 | -51 | . | 4 | .
O=C(NC1=NCCS1)c1cccc2ccccc12 | 0 | . | 81* | . | . | . | .
CCCCOc1ccc(C(=O)N/C(=C\c2cccc([N+](=O)[O-])c2)C(=O)OCc2ccco2)cc1 | 11* | 9 | -8 | -34 | . | 28 | 2
COC(=O)Cn1c(=O)oc2ccc(C)cc21 | 0 | . | -1 | . | . | . | .
CCOCCCNC(=O)c1cc(=O)n(Cc2cccc(C)c2)c2ccccc12 | 12* | . | -3 | . | . | . | 1
CCCCn1c(SCc2nc3ccccc3s2)nc2ccccc2c1=O | 13* | 6 | -9 | -38 | . | 4 | 3
COc1ccc(-c2ccc(-c3noc(C(C)C)n3)c(OC)n2)cc1 | 15* | -11 | 8 | -68 | -0.17 | 5 | 4
O=C(NCc1ccccc1)c1onc(CSc2ccccn2)c1C(=O)NCc1ccccc1 | . | . | . | . | 1.6 | . | .
Cc1ccc(CSc2nnc(-c3ccc4c(c3)OCO4)o2)cc1 | 15* | -5 | -23 | -28 | -0.23 | 9 | 2
Cc1ccc(Oc2nnc(-c3ccc(C)cc3)c3ccccc23)cc1 | 4 | -6 | -7 | -18 | . | 8 | .
COc1cccc(NC(=O)CSc2nnc(COc3ccc4c(c3)CCCC4)o2)c1 | 12* | . | 3 | -19 | -0.5 | 15 | 2
CCn1cc(C(=O)OCC(=O)c2ccc(Cl)cc2)c(=O)c2ccc(C)nc21 | 2 | . | 6 | . | . | . | .
c1ccc(Cc2noc(CN3CCN(CCOc4ccccc4)CC3)n2)cc1 | 1 | . | 6 | . | . | . | .
CC(C)CCC(C)N=Cc1c(O)n(Cc2ccccc2)c(=O)c2ccccc12 (stereo not given) | 17* | 17 | 15 | -83 | 0.27 | 1 | 6
CCN(CC)S(=O)(=O)c1ccc(C)c(C)c1 | 1 | -2 | -3 | 4 | -0.89 | 18 | .
CC(NC(=O)COC(=O)/C(=C/c1cccs1)c1cccs1)c1ccccc1 (stereo not given) | 14* | 4 | 52 | -44 | . | 16 | 1
Cc1ccc(-c2cc(-c3ccccc3)nc(N/N=C/c3cccnc3)n2)cc1 | . | . | . | . | 0.67 | . | .
COC(=O)CC1C(=O)NCCN1C(=O)CSc1nnnn1-c1ccc(Cl)cc1 (stereo not given) | 2 | . | -14 | . | . | . | .
Cn1c(CCc2nc3ccccc3[nH]2)nnc1SCC#N | 2 | . | -8 | . | . | . | .
NCCCC[C@@H]1NC(=O)c2cc([N+](=O)[O-])cc(I)c2SC[C@@H](C(N)=O)NC(=O)[C@H](Cc2ccc(O)cc2)NC1=O | 1 | 12 | -14 | -42 | -0.48 | 8 | .
CCCCCOc1ccc(CSc2ncn[nH]2)cc1 | 24* | . | 27 | -26 | 0.15 | 14 | 1
CC(=O)NS(=O)(=O)c1ccc(NC(=O)C(Sc2ccccc2)c2ccccc2)cc1 (stereo not given) | -1 | -18 | -4 | -68 | 0.083 | 17 | .
CCCCCCCCNC(=S)NCCN1CCCCC1 | 0 | . | 42 | . | . | . | .
O=C(Nc1ccccc1-c1nnc(SCc2ccccc2Cl)o1)c1ccccc1 | 12* | -6 | -11 | -16 | -0.99 | 6 | 3
SMILES | RAM inhibit | Yeast lifespan up | WT yeast gro inh | Yeast growth inh | DAT uptake mod | Measles CPE | RAM 5-FOA
CCCSC1=N/C(=C/c2ccsc2)C(=O)N1c1ccccc1 | 12* | -1 | 25 | -26 | . | 5 | 1
Cc1cc(=O)[nH]c(N/N=C/c2ccc(OC(=O)c3cccnc3)cc2)n1 | 2 | . | -5 | . | . | . | .
CCOC(=O)c1c(C)nc2sccn12 | 0 | -5 | -34 | -35 | -0.051 | 10 | .
CCOC(=O)/C(=N/Nc1ccc(C)cc1)S(=O)(=O)c1ccc(Cl)cc1 | 12* | -3 | 58 | -14 | -1 | 18 | 1
COC(=O)Cc1c(O)ccn(CCc2ccc(OC)c(OC)c2)c1=O | -1 | . | -2 | . | . | . | .
COc1ccc2cc(C(=O)N/N=C/c3sc4ccccc4c3O)ccc2c1 | 4 | 8 | 1 | -62 | . | 9 | .
O=c1ccc(/C=C/c2ccccc2)nn1Cc1ccc(Cl)cc1Cl | 13* | 2 | 18 | -107 | 0.049 | 5 | 2
O=C(NC(=S)Nc1ccc(Oc2ccc(Cl)cc2)cc1)c1ccccc1 | 17* | -18 | 6 | -58 | -1 | 12 | 4
CCOc1cc(C2NN=C(c3ccccc3)S2)ccc1OCc1ccccc1Cl (stereo not given) | 13* | -25 | 1 | -60 | -0.05 | 5 | 4
CCn1c(=O)c(C(=O)NCCc2ccccc2)c(O)c2ccccc21 | 12* | -1 | 3 | -38 | 0.27 | 11 | 4
Nc1ncn(C23CC4CC(CC(C4)C2)C3)n1 | 0 | -2 | 0 | -29 | -0.38 | 8 | .
COCCNC(=O)c1c(N)n(-c2ccccc2)c2nc3ccccc3nc12 | 15* | -3 | -13 | -25 | -0.26 | 4 | 3
COc1ccc(CNC(=O)c2cccc(-c3ccc(C)c4ccccc34)n2)cc1 | 12* | -1 | 28 | -41 | 0.35 | 5 | 7
CCOC(=O)c1ccc(NC(=S)NC(=O)COc2ccccc2)cc1 | 11* | 5 | 11 | -33 | . | 9 | 2
COc1cccc(Nc2nc3ccccc3nc2-n2nc(C)cc2C)c1 | 8 | -10 | 5 | 16 | -0.89 | 2 | .
CC(=O)N1CCCC(C(=O)c2ccc(Oc3ccccc3)cc2)C1 (stereo not given) | 3 | . | 22 | . | . | . | .
CCC(C)n1c(SCC(=O)Nc2cc(C(C)(C)C)nn2-c2ccccc2)nc2ccccc2c1=O (stereo not given) | 4 | 11 | 49 | -11 | . | 11 | .
Cc1ccc(S(=O)(=O)N2CCC(=O)N(C(COCc3cccc(Cl)c3)Cc3ccccc3)CC2)cc1 (stereo not given) | 15* | 12 | 16 | -38 | 1 | 7 | 4
CCOC(=O)c1c(C)[nH]c(N=Nc2ccccc2C)c1C | 20* | -11 | 77* | -7 | -0.21 | 11 | 5
[2H]c1c([2H])c([2H])c(-c2nc(N3CCCCCC3)sc2C(=O)c2ccccc2)c([2H])c1[2H] | 13* | 3 | 5 | -22 | -0.73 | 41 | 3
O=C(Nc1nnc(-c2ccccc2Cl)o1)c1nc2ccccc2s1 | 4 | 1 | 14 | 0 | 0.42 | 10 | .
